High-throughput results: PubChem, several laboratories
TNF death inh – TNF-alpha cell death inhibition in Jurkat FADD-/- cells. Jurkat FADD-/- TNF necroptosis rescue, ATP luminescence, 24 h; 0 = TNF only, 100 = no-TNF cells. activation (protection from cell death), % at 10 µM. hit rate 0.068% among 220,000. AID 463075;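 active means activation, meaning protection from cell death, of at least 50% relative to plate controls; inactive means activation below 50%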;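 further: necroptosis triggered by 40 ng/mL TNF-alpha added together with compound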
Dynein transport – dynein cargo transport inhibition. 3617.4 mouse cells, GR-EGFP nuclear translocation imaging; test concentration mostly 20 µM; stimulated with dexamethasone, 1 µM; hits give low values. z-score, hits read low. hit rate 0.47% among 220,000. AID 1381;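 active means plate z-score of nuclear minus cytoplasmic receptor signal below a set negative limit, without overly bright fluorescence or cell loss, cut at about -3.5 in these data, passing the limit was not always enough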;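 further: z-score of nuclear minus cytoplasmic ring GR-EGFP intensity difference per well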
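Medium: Induction medium lacking tetracycline, stripped serum | Probe or stimulus: 1.0 µM final dexamethasone stimulus | Schedule: 48 h induction, then 1 h compound, then 30 min agonist, 37 °C | Signal: Automated 10x imaging of fixed Hoechst-stained cells | Evaluation: Per-cell GR-EGFP intensity, nucleus versus surrounding cytoplasmic ring, well-averaged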
L929 necroptosis – blocks zVAD induced death of L929 cells | AID 1377 | L929 zVAD necroptosis rescue, ATP luminescence, 24 h; with zVAD 60 µM | hit rate 0.38% among 220,000 | viability rescue, % at 10 µM;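 active means activation, scaled between plate controls, above about 75%, limit read from the data; inactive means activation under that limit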;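 further: 0% = zVAD with DMSO and 100% = DMSO alone without zVAD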
Autophagy HCS – alters autophagy in cells. calls only at 10 µM (by protocol). MEF GFP-LC3 puncta imaging; test concentration mostly 10 µM. hit rate 0.98% among 190,000;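 active means percentage of spot-positive cells more than 3 SD above its plate mean, without a fluorescence outlier flag or 80% toxicity; inconclusive means no clear call, values can overlap the other calls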;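 further: spot-positive cell cutoff set from DMSO-treated cells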
Hck Nef HTS – human Hck-Nef kinase inhibition. P08631. Recombinant Hck-YEEI plus Nef, Z-Lyte FRET kinase assay. inhibition, % at 20 µM. hit rate 0.68% among 220,000. AID 463187;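 active means Hck-Nef kinase inhibition above about 50%, limit read from the data; inactive means inhibition below that limit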;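 further: 0% = DMSO with Hck plus Nef and 100% = Hck alone without Nef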
Target sequence (P08631 whole entry, looked up): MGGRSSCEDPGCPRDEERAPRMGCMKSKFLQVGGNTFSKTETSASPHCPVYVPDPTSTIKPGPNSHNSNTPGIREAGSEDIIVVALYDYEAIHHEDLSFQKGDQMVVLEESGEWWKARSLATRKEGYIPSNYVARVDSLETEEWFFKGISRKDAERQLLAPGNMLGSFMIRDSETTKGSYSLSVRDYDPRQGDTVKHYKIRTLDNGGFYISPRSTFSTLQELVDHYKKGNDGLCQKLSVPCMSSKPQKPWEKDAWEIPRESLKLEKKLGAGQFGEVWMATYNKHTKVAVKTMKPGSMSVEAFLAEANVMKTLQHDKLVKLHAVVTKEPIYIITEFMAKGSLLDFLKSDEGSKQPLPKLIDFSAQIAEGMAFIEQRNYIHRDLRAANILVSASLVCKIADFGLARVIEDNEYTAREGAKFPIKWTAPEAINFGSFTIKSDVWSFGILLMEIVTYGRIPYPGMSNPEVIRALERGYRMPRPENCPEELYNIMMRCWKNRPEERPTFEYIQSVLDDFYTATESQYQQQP
MDM2 E3 inh – Mdm2 E3 ligase (human) inhibition. AID 1230. hit rate 0.11% among 210,000. signal enhancement, % at 5 µM. cell-based MDM2 ubiquitination luciferase reporter, 2 h; 0 = plate control, 100 = twice control, blank-subtracted. Q00987;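 active means signal enhancement of 30% or more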;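 further: luminescence tracks abundance of the self-degrading MDM2-luciferase fusion protein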
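Assay system: stable mammalian line carrying autodegrading MDM2–luciferase fusion reporter; Input: 2000 cells in each well; Compound dosing: single-point 5 µM; Schedule: 2 h compound exposure at 37 °C; Signal: SteadyLite luciferase luminescence after 15 min room-temperature reagent incubation; Evaluation: % luminescence enhancement versus blank-corrected plate control mean; Benchmarks: plate controls and plate blanks.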
Active calls of the source: *; i = inactive; ? = inconclusive; . = no result given; + = active, no number. Most compounds without a hit are left out; they make up all but 2.4% or so of the library.

SMILES	TNF death inh	Dynein transport	L929 necroptosis	Autophagy HCS	Hck Nef HTS	MDM2 E3 inh
COc1ccc(C(=O)NNC2=Nc3cccc4cccc2c34)cc1	-0.5	-0.561	2.1	+	16.6	-12.6
CCCOc1ccc(Cc2nn3c(=O)/c(=C/c4ccco4)sc3nc2=O)cc1	0.5	-0.587	1.1	i	5.6	10.6
Cc1cc(C)cc(C(=O)N2CC(=O)Nc3ccccc32)c1	-9.4	-0.363	-1.0	+	2.1	-19.4
O=C(Nc1ccc2nc(SCc3ccc(Cl)cc3)sc2c1)c1ccccc1C(=O)N1CCOCC1	-12.7	1.6	-0.4	+	1.4	-32.5
COCCCn1c(=N)c(C(=O)NCC2CCCO2)cc2c(=O)n3ccccc3nc21 (configuration not stated)	-2.3	-0.239	-0.5	.	+	-5.7
O=C(Cn1ncc2c(=O)oc3ccccc3c21)NCCN1CCN(c2ccccc2F)CC1	1.5	0.323	-1.0	i	1.0	-14.2
Cc1nc(Nc2cccc(C(F)(F)F)c2)nc2c1C(=O)CC(C)C2 (configuration not stated)	0.2	1.02	0.1	+	-0.2	-11.3
N=c1c2c(-c3ccccc3)c(-c3ccccc3)n(Cc3ccco3)c2ncn1CCN1CCOCC1	-13.7	-0.784	0.7	+	3.6	-11.0
COc1ccc2[nH]c3c(NCCC4=CCCCC4)ncnc3c2c1	-4.9	0.547	1.8	i	91.6*	-54.8
CCCc1[nH]c(=O)c(C#N)c2c1CCCC2	-0.2	1.17	0.4	i	-4.0	-8.9
O=C(COC(=O)c1ccccc1C(=O)c1ccc(Cl)c([N+](=O)[O-])c1)NC1CCCCCC1	-18.6	-3.18	0.1	i	2.7	32.9*
Fc1ccc(NCc2ccccc2F)cc1Cl	11.8	-0.544	0.3	i	0.9	-7.7
COCCSc1ccccc1C(=O)NCc1cccnc1	-0.9	-0.29	19.7	i	22.3	2.2
CN(C)c1ccc(/C=C/c2ccc3c4ccccc4ccc3[n+]2-c2ccccc2)cc1	-17.6	-0.723	9.3	+	49.2	-20.5
CCOC(=O)c1cc(-c2ccccc2)n(CC(=O)NC(C)(C)C)c1C	0.7	1.08	1.0	i	19.3	-13.9
COc1cc(CCC(=O)O)on1	1.3	-0.381	0.5	.	9.0	-14.1
Cn1c(=O)[nH]c(=O)c2c1nc(CN1CCN(c3cccc(Cl)c3)CC1)n2CCCc1ccccc1	2.8	0.115	2.9	i	-1.6	-9.6
CC(=O)Nc1nc(SCC(=O)NCC2CCCO2)[nH]c(=O)c1NC(=O)c1cccs1 (configuration not stated)	0.7	-0.641	0.8	i	-10.0	-11.6
N#Cc1c(NCCN)nc(NCc2ccccc2)c2c1CCN(Cc1ccccc1)C2	-0.3	0.8	5.3	+	5.3	.
CCOC(=O)Nc1nc(-c2ccccc2)c(C(=O)c2ccccc2)s1	-16.1	0.452	-1.0	+	2.6	-14.8
COc1ccccc1NC(=O)C1=C(C)NC(=O)NC1c1ccco1 (configuration not stated)	0.5	-0.966	-0.3	.	17.7	-8.7
COc1ccc(-n2nnnc2-c2cccc(OC)c2)cc1	-10.0	-0.878	-0.1	+	0.6	3.4
Cc1sc2cc3c(c(C(=O)c4ccccc4)[n+]2c1C)-c1cccc2cccc-3c12	0.2	-1.08	2.5	i	-8.3	-10.6
CC1=N/C(=C/c2cccnc2)C(=O)O1	0.9	-0.269	3.9	i	31.2	-13.2
COc1ccc(C(=O)Nc2nnc(-c3cccs3)s2)cc1	-11.4	0.848	1.3	+	4.5	-27.7
SMILES	TNF death inh	Dynein transport	L929 necroptosis	Autophagy HCS	Hck Nef HTS	MDM2 E3 inh
CC(=O)NC1C(=O)N=C(SCC(=O)NC(C)c2ccccc2)NC1=O (configuration not stated)	0.6	1.36	-0.5	i	0.5	33.6*
O=C(/C=C/Sc1ccccc1)c1ccc(Cl)cc1	-16.1	-2.73	-0.2	i	1.7	-25.8
CCN(CC)c1ccc2cc(-c3nnc(-c4ccccc4)o3)c(=O)oc2c1	-0.1	-4.52*	1.3	?	6.2	-2.2
CC1=NN(c2ccccc2)C(=O)/C1=C\c1cc(C)n(-c2cccnc2)c1C	-1.6	0.341	0.3	.	16.1	-4.0
CC(C)c1ccc(C(N)=S)cc1	0.5	-0.888	0.5	i	20.0	0.1
CCOC(=O)N/N=C\c1ccc(OC(=O)c2ccc3c(c2)OCO3)cc1	-1.1	0.507	1.1	+	14.5	-5.9
COc1ccccc1C(=O)NC1CCCCCCC1	-1.2	-0.111	-0.2	+	13.4	-11.5
O=C(COC(=O)Cc1ccccc1[N+](=O)[O-])NC1CCCC1	0.5	-0.583	4.7	+	-14.7	-0.9
CCN1CC=C2C(C1)C(c1ccc(Cl)s1)C(C#N)=C(N)C2(C#N)C#N (configuration not stated)	-2.2	-4.57	-0.5	+	15.4	-12.6
CCCOc1ccc(/C=N/NC(=O)C(=O)Nc2ccccn2)cc1	0.2	-0.281	-0.1	i	3.4	-1.4
O=C(Oc1ccccc1)c1cc2ccccc2o1	-0.3	0.428	-0.2	i	0.0	15.1
CCN(CC)c1ccc2c(C)c(CO)c(=O)oc2c1	0.2	-0.161	3.4	i	+	-11.9
CCC/C(=N/Nc1ccc(Cl)cc1)c1cnnc(-c2ccccc2)n1	0.7	-0.443	1.1	+	24.9	.
COc1ccc(-c2nc(/C=C3\C(C)=Nc4ccccc43)c(O)o2)cc1	-1.9	2.32	1.5	+	-21.1	-5.4
CC(=O)c1cccc(CN2CCN(C3CCCCC3)C(CCO)C2)c1 (configuration not stated)	0.9	-0.958	-0.4	.	1.9	-11.2
CCOC(=O)c1c(C)nc(C)c2c(=O)oc3ccccc3c12	-0.5	0.752	-0.1	i	4.9	-9.1
CC(C)OC(=O)c1ccc(NC(=O)c2ccccc2)cc1	1.4	0.226	2.4	+	-7.2	-6.5
CCOC(=O)C(C)Oc1ccsc1C(=O)OC (configuration not stated)	0.1	-0.362	-0.3	i	1.0	1.8
CCOC(=O)c1ccc(NC(=O)Nc2cccc(C)n2)cc1	1.4	0.261	68.2	i	16.0	-87.4
COc1ccc(CCNc2nc(=S)[nH]c3cc(OC)c(OC)cc23)cc1OC	-2.4	-0.105	82.0*	i	29.1	-9.9
O=C(Nc1ccc2c(c1)OCO2)c1cnn2c(C(F)(F)F)cc(-c3ccco3)nc12	-5.9	0.585	-0.3	i	1.0	-2.9
